Assay results: ChEMBL document CHEMBL1138520, “Molecular and conformational determinants of pituitary adenylate cyclase-activating polypeptide (PACAP) for activation of the PAC1 receptor” (J Med Chem, 2009)
Where a SMILES comes first, the peptide text is derived from it. [ ]: non-standard residue; d: D form. Aad = N[C@@H](CCCC(=O)O)C(=O)O

Legend:
[1] = molecular target: T1, Pituitary adenylate cyclase-activating polypeptide type I receptor (Homo sapiens, UniProt P41586); assay: Displacement of [125I]Ac-PACAP27 from human recombinant PAC1 receptor expressed in CHO cells by gamma- counter; type: cell-based
Target sequence in this assay (P41586 whole entry): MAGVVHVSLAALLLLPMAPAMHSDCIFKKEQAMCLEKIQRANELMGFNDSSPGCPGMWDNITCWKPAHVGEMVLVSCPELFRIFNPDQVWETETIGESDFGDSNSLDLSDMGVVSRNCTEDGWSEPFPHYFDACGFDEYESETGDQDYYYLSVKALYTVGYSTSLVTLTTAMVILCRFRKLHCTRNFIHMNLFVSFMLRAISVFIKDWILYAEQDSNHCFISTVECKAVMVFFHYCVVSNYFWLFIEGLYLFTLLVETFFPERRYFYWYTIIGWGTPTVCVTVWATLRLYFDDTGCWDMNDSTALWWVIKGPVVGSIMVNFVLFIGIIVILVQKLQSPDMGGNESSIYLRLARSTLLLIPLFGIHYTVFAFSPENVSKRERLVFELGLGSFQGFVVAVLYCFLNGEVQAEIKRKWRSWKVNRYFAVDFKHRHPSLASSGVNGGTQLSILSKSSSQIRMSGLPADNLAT

[2] = molecular target: T1, Pituitary adenylate cyclase-activating polypeptide type I receptor; assay: Agonist activity at human recombinant PAC1 receptor expressed in CHO cells assessed as PACAP38-induced calcium mobilization by FLIPR assay; type: functional, cell-based
Method in brief: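 CHO cells stably expressing recombinant human PAC1, plated 24 h before assay, loaded with fluo-4 AM for 60 min at 37 °C in the dark, then rinsed into HBSS for 15 min at 37 °C. EC50 and efficacy came from nonlinear regression; 4-10 independent assays in duplicate.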
Target sequence in this assay (P41586 whole entry): as above

[3] = molecular target: T1, Pituitary adenylate cyclase-activating polypeptide type I receptor; assay: Agonist activity at human recombinant PAC1 receptor expressed in CHO cells assessed as PACAP38-induced calcium mobilization by FLIPR assay relative to PACAP38; type: functional, cell-based
Method in brief: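 CHO cells stably expressing recombinant human PAC1, plated 24 h before assay, loaded with fluo-4 AM for 60 min at 37 °C in the dark, then rinsed into HBSS for 15 min at 37 °C. Peptide was added 18 s into a 150 s read (ex 480/em 525 nm), at final concentrations of 1 × 10-12 to 1 × 10^-5 M. Response was normalised to 1 × 10^-5 M PACAP38 on each plate. EC50 and efficacy came from nonlinear regression; 4-10 independent assays in duplicate.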
Target sequence in this assay (P41586 21-468 limits assumed): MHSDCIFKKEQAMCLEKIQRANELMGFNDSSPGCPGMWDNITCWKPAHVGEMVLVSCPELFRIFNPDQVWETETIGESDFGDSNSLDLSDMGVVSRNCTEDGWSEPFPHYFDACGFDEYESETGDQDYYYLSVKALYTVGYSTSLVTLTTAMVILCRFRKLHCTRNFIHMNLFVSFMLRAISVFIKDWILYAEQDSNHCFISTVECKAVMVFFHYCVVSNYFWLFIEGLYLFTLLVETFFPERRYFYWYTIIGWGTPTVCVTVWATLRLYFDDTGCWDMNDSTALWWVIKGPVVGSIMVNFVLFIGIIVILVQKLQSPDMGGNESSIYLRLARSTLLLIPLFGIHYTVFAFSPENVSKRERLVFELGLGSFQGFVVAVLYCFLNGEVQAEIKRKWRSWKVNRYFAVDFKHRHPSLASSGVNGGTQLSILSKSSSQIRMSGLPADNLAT

Structure (SMILES) | IC50 [1] | EC50 [2] | Emax [3]
CC[C@H](C)[C@H](NC(=O)CNC(=O)[C@@H](CC(=O)O)NC(=O)[C@H](CO)NC(=O)[C@@H](N)Cc1cnc[nH]1)C(=O)N[C@@H](Cc1ccccc1)C(=O)N[C@H](C(=O)N[C@@H](CC(=O)O)C(=O)N[C@@H](CO)C(=O)N[C@@H](Cc1ccc(O)cc1)C(=O)N[C@@H](CO)C(=O)N[C@@H](CCCNC(=N)N)C(=O)N[C@@H](Cc1ccc(O)cc1)C(=O)N[C@@H](CCCNC(=N)N)C(=O)N[C@@H](CCCCN)C(=O)N[C@@H](CCC(N)=O)C(=O)N[C@@H](CCSC)C(=O)N[C@@H](C)C(=O)N[C@H](C(=O)N[C@@H](CCCCN)C(=O)N[C@@H](CCCCN)C(=O)N[C@@H](Cc1ccc(O)cc1)C(=O)N[C@@H](CC(C)C)C(=O)N[C@@H](C)C(=O)N[C@@H](C)C(=O)N[C@H](C(=O)N[C@@H](CC(C)C)C(=O)NCC(=O)N[C@@H](CCCCN)C(=O)N[C@@H](CCCNC(=N)N)C(=O)N[C@@H](Cc1ccc(O)cc1)C(=O)N[C@@H](CCCCN)C(=O)N[C@@H](CCC(N)=O)C(=O)N[C@@H](CCCNC(=N)N)C(=O)N[C@H](C(=O)N[C@@H](CCCCN)C(=O)N[C@@H](CC(N)=O)C(=O)N[C@@H](CCCCN)C(N)=O)C(C)C)C(C)C)C(C)C)[C@@H](C)O | 7.2 nM | 7.6 nM | 98.6%
CC[C@H](C)[C@H](NC(=O)CNC(=O)[C@H](CC(=O)O)NC(=O)[C@@H]1CCCN1C(=O)[C@@H](N)Cc1cnc[nH]1)C(=O)N[C@@H](Cc1ccccc1)C(=O)N[C@H](C(=O)N[C@@H](CC(=O)O)C(=O)N[C@@H](CO)C(=O)N[C@@H](Cc1ccc(O)cc1)C(=O)N[C@@H](CO)C(=O)N[C@@H](CCCNC(=N)N)C(=O)N[C@@H](Cc1ccc(O)cc1)C(=O)N[C@@H](CCCNC(=N)N)C(=O)N[C@@H](CCCCN)C(=O)N[C@@H](CCC(N)=O)C(=O)N[C@@H](CCSC)C(=O)N[C@@H](C)C(=O)N[C@H](C(=O)N[C@@H](CCCCN)C(=O)N[C@@H](CCCCN)C(=O)N[C@@H](Cc1ccc(O)cc1)C(=O)N[C@@H](CC(C)C)C(=O)N[C@@H](C)C(=O)N[C@@H](C)C(=O)N[C@H](C(=O)N[C@@H](CC(C)C)C(N)=O)C(C)C)C(C)C)[C@@H](C)O | 7.8 nM | 7.4 nM | 94.2%
CC[C@H](C)[C@H](NC(=O)CNC(=O)[C@H](CCCC(=O)O)NC(=O)[C@H](CO)NC(=O)[C@@H](N)Cc1cnc[nH]1)C(=O)N[C@@H](Cc1ccccc1)C(=O)N[C@H](C(=O)N[C@@H](CC(=O)O)C(=O)N[C@@H](CO)C(=O)N[C@@H](Cc1ccc(O)cc1)C(=O)N[C@@H](CO)C(=O)N[C@@H](CCCNC(=N)N)C(=O)N[C@@H](Cc1ccc(O)cc1)C(=O)N[C@@H](CCCNC(=N)N)C(=O)N[C@@H](CCCCN)C(=O)N[C@@H](CCC(N)=O)C(=O)N[C@@H](CCSC)C(=O)N[C@@H](C)C(=O)N[C@H](C(=O)N[C@@H](CCCCN)C(=O)N[C@@H](CCCCN)C(=O)N[C@@H](Cc1ccc(O)cc1)C(=O)N[C@@H](CC(C)C)C(=O)N[C@@H](C)C(=O)N[C@@H](C)C(=O)N[C@H](C(=O)N[C@@H](CC(C)C)C(=O)NCC(=O)N[C@@H](CCCCN)C(=O)N[C@@H](CCCNC(=N)N)C(=O)N[C@@H](Cc1ccc(O)cc1)C(=O)N[C@@H](CCCCN)C(=O)N[C@@H](CCC(N)=O)C(=O)N[C@@H](CCCNC(=N)N)C(=O)N[C@H](C(=O)N[C@@H](CCCCN)C(=O)N[C@@H](CC(N)=O)C(=O)N[C@@H](CCCCN)C(N)=O)C(C)C)C(C)C)C(C)C)[C@@H](C)O (H-HS[Aad]GIFTDSYSRYRKQMAVKKYLAAVLGKRYKQRVKNK-NH2) | 12.5 nM | 37.6 nM | 18.2%
CC[C@H](C)[C@H](NC(=O)CNC(=O)[C@H](CC(=O)O)NC(=O)[C@H](C)NC(=O)[C@@H](N)Cc1cnc[nH]1)C(=O)N[C@@H](Cc1ccccc1)C(=O)N[C@H](C(=O)N[C@@H](CC(=O)O)C(=O)N[C@@H](CO)C(=O)N[C@@H](Cc1ccc(O)cc1)C(=O)N[C@@H](CO)C(=O)N[C@@H](CCCNC(=N)N)C(=O)N[C@@H](Cc1ccc(O)cc1)C(=O)N[C@@H](CCCNC(=N)N)C(=O)N[C@@H](CCCCN)C(=O)N[C@@H](CCC(N)=O)C(=O)N[C@@H](CCSC)C(=O)N[C@@H](C)C(=O)N[C@H](C(=O)N[C@@H](CCCCN)C(=O)N[C@@H](CCCCN)C(=O)N[C@@H](Cc1ccc(O)cc1)C(=O)N[C@@H](CC(C)C)C(=O)N[C@@H](C)C(=O)N[C@@H](C)C(=O)N[C@H](C(=O)N[C@@H](CC(C)C)C(N)=O)C(C)C)C(C)C)[C@@H](C)O | 5.1 nM | 6.8 nM | 98.1%
CC[C@H](C)[C@H](NC(=O)CNC(=O)[C@H](CC(=O)O)NC(=O)[C@H](CO)NC(=O)[C@@H](N)Cc1cnc[nH]1)C(=O)N1c2ccccc2CC1C(=O)N[C@H](C(=O)N[C@@H](CC(=O)O)C(=O)N[C@@H](CO)C(=O)N[C@@H](Cc1ccc(O)cc1)C(=O)N[C@@H](CO)C(=O)N[C@@H](CCCNC(=N)N)C(=O)N[C@@H](Cc1ccc(O)cc1)C(=O)N[C@@H](CCCNC(=N)N)C(=O)N[C@@H](CCCCN)C(=O)N[C@@H](CCC(N)=O)C(=O)N[C@@H](CCSC)C(=O)N[C@@H](C)C(=O)N[C@H](C(=O)N[C@@H](CCCCN)C(=O)N[C@@H](CCCCN)C(=O)N[C@@H](Cc1ccc(O)cc1)C(=O)N[C@@H](CC(C)C)C(=O)N[C@@H](C)C(=O)N[C@@H](C)C(=O)N[C@H](C(=O)N[C@@H](CC(C)C)C(N)=O)C(C)C)C(C)C)[C@@H](C)O (stereo not given in full) | 1940 nM | 35 nM | 72%
CSCC[C@H](NC(=O)[C@H](CCC(N)=O)NC(=O)[C@H](CCCCN)NC(=O)[C@H](CCCNC(=N)N)NC(=O)[C@H](Cc1ccc(O)cc1)NC(=O)[C@H](CCCNC(=N)N)NC(=O)[C@H](CO)NC(=O)[C@H](Cc1ccc(O)cc1)NC(=O)[C@H](CO)NC(=O)[C@H](CC(=O)O)NC(=O)[C@@H](NC(=O)[C@H](Cc1ccccc1)NC(=O)[C@H](CC(C)C)N1CC[C@H](NC(=O)[C@H](CC(=O)O)NC(=O)[C@H](CO)NC(=O)[C@@H](N)Cc2cnc[nH]2)C1=O)[C@@H](C)O)C(=O)N[C@@H](C)C(=O)N[C@H](C(=O)N[C@@H](CCCCN)C(=O)N[C@@H](CCCCN)C(=O)N[C@@H](Cc1ccc(O)cc1)C(=O)N[C@@H](CC(C)C)C(=O)N[C@@H](C)C(=O)N[C@@H](C)C(=O)N[C@H](C(=O)N[C@@H](CC(C)C)C(N)=O)C(C)C)C(C)C | 1980 nM | 1030 nM | 54.1%
CC[C@H](C)[C@H](NC(=O)CNC(=O)[C@H](CC(=O)O)NC(=O)[C@H](CO)NC(=O)[C@H](C)N)C(=O)N[C@@H](Cc1ccccc1)C(=O)N[C@H](C(=O)N[C@@H](CC(=O)O)C(=O)N[C@@H](CO)C(=O)N[C@@H](Cc1ccc(O)cc1)C(=O)N[C@@H](CO)C(=O)N[C@@H](CCCNC(=N)N)C(=O)N[C@@H](Cc1ccc(O)cc1)C(=O)N[C@@H](CCCNC(=N)N)C(=O)N[C@@H](CCCCN)C(=O)N[C@@H](CCC(N)=O)C(=O)N[C@@H](CCSC)C(=O)N[C@@H](C)C(=O)N[C@H](C(=O)N[C@@H](CCCCN)C(=O)N[C@@H](CCCCN)C(=O)N[C@@H](Cc1ccc(O)cc1)C(=O)N[C@@H](CC(C)C)C(=O)N[C@@H](C)C(=O)N[C@@H](C)C(=O)N[C@H](C(=O)N[C@@H](CC(C)C)C(N)=O)C(C)C)C(C)C)[C@@H](C)O | 335 nM | 174 nM | 70%
CC[C@H](C)[C@H](NC(=O)CNC(=O)[C@H](CC(=O)O)NC(=O)[C@H](CO)NC(=O)[C@@H](N)Cc1cnc[nH]1)C(=O)N[C@@H](CC1CCCCC1)C(=O)N[C@H](C(=O)N[C@@H](CC(=O)O)C(=O)N[C@@H](CO)C(=O)N[C@@H](Cc1ccc(O)cc1)C(=O)N[C@@H](CO)C(=O)N[C@@H](CCCNC(=N)N)C(=O)N[C@@H](Cc1ccc(O)cc1)C(=O)N[C@@H](CCCNC(=N)N)C(=O)N[C@@H](CCCCN)C(=O)N[C@@H](CCC(N)=O)C(=O)N[C@@H](CCSC)C(=O)N[C@@H](C)C(=O)N[C@H](C(=O)N[C@@H](CCCCN)C(=O)N[C@@H](CCCCN)C(=O)N[C@@H](Cc1ccc(O)cc1)C(=O)N[C@@H](CC(C)C)C(=O)N[C@@H](C)C(=O)N[C@@H](C)C(=O)N[C@H](C(=O)N[C@@H](CC(C)C)C(N)=O)C(C)C)C(C)C)[C@@H](C)O | 11 nM | 8.4 nM | 105%
CC[C@H](C)[C@@H](C(=O)N[C@@H](Cc1ccccc1)C(=O)N[C@H](C(=O)N[C@@H](CC(=O)O)C(=O)N[C@@H](CO)C(=O)N[C@@H](Cc1ccc(O)cc1)C(=O)N[C@@H](CO)C(=O)N[C@@H](CCCNC(=N)N)C(=O)N[C@@H](Cc1ccc(O)cc1)C(=O)N[C@@H](CCCNC(=N)N)C(=O)N[C@@H](CCCCN)C(=O)N[C@@H](CCC(N)=O)C(=O)N[C@@H](CCSC)C(=O)N[C@@H](C)C(=O)N[C@H](C(=O)N[C@@H](CCCCN)C(=O)N[C@@H](CCCCN)C(=O)N[C@@H](Cc1ccc(O)cc1)C(=O)N[C@@H](CC(C)C)C(=O)N[C@@H](C)C(=O)N[C@@H](C)C(=O)N[C@H](C(=O)N[C@@H](CC(C)C)C(N)=O)C(C)C)C(C)C)[C@@H](C)O)N(C)C(=O)CNC(=O)[C@H](CC(=O)O)NC(=O)[C@H](CO)NC(=O)[C@@H](N)Cc1cnc[nH]1 | 1770 nM | 1810 nM | 34.5%
CC[C@H](C)[C@H](NC(=O)CNC(=O)[C@H](CC(=O)O)NC(=O)[C@H](CO)NC(=O)[C@@H](N)Cc1cnc[nH]1)C(=O)N1Cc2ccccc2CC1C(=O)N[C@H](C(=O)N[C@@H](CC(=O)O)C(=O)N[C@@H](CO)C(=O)N[C@@H](Cc1ccc(O)cc1)C(=O)N[C@@H](CO)C(=O)N[C@@H](CCCNC(=N)N)C(=O)N[C@@H](Cc1ccc(O)cc1)C(=O)N[C@@H](CCCNC(=N)N)C(=O)N[C@@H](CCCCN)C(=O)N[C@@H](CCC(N)=O)C(=O)N[C@@H](CCSC)C(=O)N[C@@H](C)C(=O)N[C@H](C(=O)N[C@@H](CCCCN)C(=O)N[C@@H](CCCCN)C(=O)N[C@@H](Cc1ccc(O)cc1)C(=O)N[C@@H](CC(C)C)C(=O)N[C@@H](C)C(=O)N[C@@H](C)C(=O)N[C@H](C(=O)N[C@@H](CC(C)C)C(N)=O)C(C)C)C(C)C)[C@@H](C)O (stereo not given in full) | 2170 nM | 564 nM | 65.9%
